Reference: ChEMBL document CHEMBL3407499, “Synthesis, QSAR and anticandidal evaluation of 1,2,3-triazoles derived from naturally bioactive scaffolds” (Eur J Med Chem, 2015)
Values after ≈ are worked out from the molar mass of the structure shown.

Key:
[1] = tested on: Nakaseomyces glabratus; assay: microbe, parasite or virus in culture; type: functional; settings: ATCC 90030, 48 h
[2] = tested on: Nakaseomyces glabratus; assay: microbe, parasite or virus in culture; type: functional, organism-based; settings: ATCC 90030, 24 h
[3] = tested on: Candida albicans; assay: microbe, parasite or virus in culture; type: functional; settings: ATCC 90028, 48 h
[4] = tested on: Candida tropicalis; assay: Fungicidal activity against Candida tropicalis ATCC 750 incubated at 37 degC for 48 hrs by broth dilution method; type: functional; settings: ATCC 750, 48 h
[5] = tested on: Vero; assay: Cytotoxicity against African green monkey Vero cells assessed as reduction in cell viability up to 10 ug/ml after 48 hrs by neutral red assay; type: cell-based; settings: chlorocebus sabaeus
[6] = tested on: Candida tropicalis; assay: Anticandidal activity against Candida tropicalis ATCC 750 incubated at 37 degC for 24 hrs by broth dilution method; type: functional, organism-based; settings: ATCC 750, 24 h
[7] = tested on: Candida albicans; assay: microbe, parasite or virus in culture; type: functional, organism-based; settings: ATCC 90028, 24 h
[8] = Toxicity in human RBC assessed as induction of hemolysis at anticandidal IC50 level incubated for 1 hr by spectrophotometry; type: cell-based, Erythrocyte; settings: red blood cells (RBC), read-out: Activity
In short: (§1)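 Human erythrocyte suspension in PBS, 100 µL added in triplicate to 100 µL compound dilution series in the same buffer, 1 h at 37 °C. Tubes centrifuged 10 min at 2000 rpm and 20 °C, and supernatant A450 measured. Percent hemolysis taken relative to buffer (0%) and 1% Triton X-100 (100%).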

[9] = Toxicity in human RBC assessed as induction of hemolysis at 500 ug/ml incubated for 1 hr by spectrophotometry; type: cell-based, Erythrocyte; settings: red blood cells (RBC), read-out: Activity
In short: as §1

[10] = tested on: Candida tropicalis; assay: Anticandidal activity against Candida tropicalis ATCC 750 incubated at 37 degC for 24 hrs in presence of 8-((1-Benzyl-1H-1,2,3-triazol-4-yl)methoxy)quinoline by broth micro dilution method; type: functional; settings: ATCC 750, 24 h
[11] = tested on: Nakaseomyces glabratus; assay: Anticandidal activity against Candida glabrata ATCC 90030 incubated at 37 degC for 24 hrs in presence of 8-((1-Benzyl-1H-1,2,3-triazol-4-yl)methoxy)quinoline by broth micro dilution method; type: functional; settings: ATCC 90030, 24 h
[12] = tested on: Candida albicans; assay: Anticandidal activity against Candida albicans ATCC 90028 incubated at 37 degC for 24 hrs in presence of fluconazole by broth micro dilution method; type: functional; settings: ATCC 90028, 24 h
[13] = tested on: Candida tropicalis; assay: Anticandidal activity against Candida tropicalis ATCC 750 assessed as fractional inhibitory concentration incubated at 37 degC for 24 hrs in presence of fluconazole by broth micro dilution method; type: functional
[14] = tested on: Candida tropicalis; assay: Anticandidal activity against Candida tropicalis ATCC 750 incubated at 37 degC for 24 hrs in presence of fluconazole by broth micro dilution method; type: functional; settings: ATCC 750, 24 h
[15] = tested on: Candida albicans; assay: Anticandidal activity against Candida albicans ATCC 90028 assessed as fractional inhibitory concentration incubated at 37 degC for 24 hrs in presence of fluconazole by broth micro dilution method; type: functional
[16] = tested on: Nakaseomyces glabratus; assay: Anticandidal activity against Candida glabrata ATCC 90030 incubated at 37 degC for 24 hrs in presence of fluconazole by broth micro dilution method; type: functional; settings: ATCC 90030, 24 h
[17] = tested on: Nakaseomyces glabratus; assay: Anticandidal activity against Candida glabrata ATCC 90030 assessed as fractional inhibitory concentration incubated at 37 degC for 24 hrs in presence of fluconazole by broth micro dilution method; type: functional
[18] = tested on: Vero; assay: Cytotoxicity against African green monkey Vero cells assessed as reduction in cell viability after 48 hrs by neutral red assay; type: cell-based; settings: chlorocebus sabaeus
In short: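 Vero (monkey kidney fibroblast) cells seeded at 25,000 cells/well, grown 24 h, then exposed to a range of compound concentrations for 48 h. Viable cells quantified by Neutral Red uptake. IC50 read from dose-response curves. Doxorubicin served as positive cytotoxic control.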

SMILES | MFC [1] [µg/mL] | IC50 [2] [µg/mL] | MFC [3] [µg/mL] | MFC [4] [µg/mL] | Activity [5] | IC50 [6] [µg/mL] | IC50 [7] [µg/mL] | further results
COc1cc(/C=C/C(=O)O)ccc1OCc1cn(Cc2ccccc2)nn1 | > 1000 | 416 (≈ 1140 µM) | > 1000 | > 1000 | Non-toxic | 105 (≈ 288 µM) | 891 (≈ 2440 µM) | –
COc1cc(C=O)ccc1OCc1cn(Cc2ccccc2)nn1 | 500 (≈ 1550 µM) | 216 (≈ 667 µM) | > 500 | 500 (≈ 1550 µM) | Non-toxic | 92.7 (≈ 287 µM) | 44.7 (≈ 138 µM) | hemolysis at 1 h [8]: < 5%; hemolysis at 1 h, 500 ug/ml [9]: 33.5%
OC(Cn1cncn1)(Cn1cncn1)c1ccc(F)cc1F [FLUCONAZOLE] | – | 7.81 (≈ 25.5 µM) | – | – | – | 8.55 (≈ 27.9 µM) | 15.6 (≈ 51 µM) | MIC [10]: 3.9 µg/mL; MIC [2]: 15.6 µg/mL (≈ 51 µM); MIC [11]: 3.9 µg/mL; MIC [6]: 15.6 µg/mL (≈ 51 µM); hemolysis at 1 h, 500 ug/ml [9]: 68.6%
COc1cc(C=O)ccc1O [VANILLIN] | > 1000 | 483 (≈ 3170 µM) | > 1000 | > 1000 | – | 123 (≈ 811 µM) | 321 (≈ 2110 µM) | hemolysis at 1 h [8]: < 5%; hemolysis at 1 h, 500 ug/ml [9]: 5.45%
c1ccc(Cn2cc(COc3cccc4cccnc34)nn2)cc1 | 125 (≈ 395 µM) | 12 (≈ 38 µM) | 62.5 (≈ 198 µM) | 62.5 (≈ 198 µM) | Non-toxic | 3.6 (≈ 11.4 µM) | 0.044 (≈ 0.139 µM) | MIC [2]: 31.2 µg/mL (≈ 98.8 µM); MIC [12]: 7.81 µg/mL; fractional inhibitory concentration index (FICI) [13]: 0.74; MIC [14]: 7.81 µg/mL; fractional inhibitory concentration index (FICI) [15]: 0.74; MIC [6]: 15.6 µg/mL (≈ 49.4 µM); MIC [16]: 7.81 µg/mL; MIC [7]: 15.6 µg/mL (≈ 49.4 µM); hemolysis at 1 h [8]: < 5%; hemolysis at 1 h, 500 ug/ml [9]: 4.76%; fractional inhibitory concentration index (FICI) [17]: 0.48
C=CCc1ccc(OCc2cn(Cc3ccccc3)nn2)c(OC)c1 | > 1000 | 847 (≈ 2530 µM) | > 1000 | – | Non-toxic | 734 (≈ 2190 µM) | 1090 (≈ 3260 µM) | –
CC(C)c1ccc(OCc2cn(Cc3ccccc3)nn2)cc1 | 1000 (≈ 3250 µM) | 1060 (≈ 3460 µM) | 1000 (≈ 3250 µM) | 1000 (≈ 3250 µM) | Non-toxic | 493 (≈ 1600 µM) | 550 (≈ 1790 µM) | –
COc1ccccc1O [GUAIACOL] | > 1000 | 336 (≈ 2700 µM) | > 1000 | > 1000 | – | 201 (≈ 1620 µM) | 179 (≈ 1440 µM) | –
COc1cccc2c1C(=O)c1c(O)c3c(c(O)c1C2=O)C[C@@](O)(C(=O)CO)C[C@@H]3O[C@H]1C[C@H](N)[C@H](O)[C@H](C)O1 [DOXORUBICIN] | – | – | – | – | – | – | – | IC50 [18]: > 5 µg/mL
C/C=C/c1ccc(OCc2cn(Cc3ccccc3)nn2)c(OC)c1 | > 1000 | 293 (≈ 873 µM) | – | > 1000 | Non-toxic | 154 (≈ 459 µM) | 481 (≈ 1430 µM) | –
Oc1cccc2cccnc12 [OXYQUINOLINE] | 500 (≈ 3440 µM) | 13.8 (≈ 95.1 µM) | 500 (≈ 3440 µM) | 500 (≈ 3440 µM) | – | 22.9 (≈ 158 µM) | 18.5 (≈ 127 µM) | MIC [6]: 15.6 µg/mL (≈ 108 µM); hemolysis at 1 h [8]: < 5%; hemolysis at 1 h, 500 ug/ml [9]: 15%
C/C=C\c1ccc(O)c(OC)c1 [ISOEUGENOL] | 500 (≈ 3040 µM) | 71.6 (≈ 436 µM) | 1000 (≈ 6090 µM) | 1000 (≈ 6090 µM) | – | 128 (≈ 778 µM) | 83 (≈ 505 µM) | –
COc1cc(/C=C/C(=O)O)ccc1O [FERULATE] | > 1000 | 617 (≈ 3180 µM) | > 1000 | > 1000 | – | 67.6 (≈ 348 µM) | 210 (≈ 1080 µM) | –
C=CCc1ccc(O)c(OC)c1 [EUGENOL] | > 1000 | 216 (≈ 1310 µM) | > 1000 | > 1000 | – | 92.7 (≈ 564 µM) | 237 (≈ 1440 µM) | –
CC(C)c1ccc(O)cc1 | > 1000 | 153 (≈ 1130 µM) | 500 (≈ 3670 µM) | > 1000 | – | 69.5 (≈ 510 µM) | 182 (≈ 1330 µM) | –
COc1ccccc1OCc1cn(Cc2ccccc2)nn1 | > 1000 | 370 (≈ 1250 µM) | – | – | Non-toxic | 165 (≈ 559 µM) | 515 (≈ 1740 µM) | –
CC(C)c1ccc(CO)cc1 | 500 (≈ 3330 µM) | 7.09 (≈ 47.2 µM) | 1000 (≈ 6660 µM) | 1000 (≈ 6660 µM) | – | 44.8 (≈ 298 µM) | 81.5 (≈ 542 µM) | –
CC(C)c1ccc(COCc2cn(Cc3ccccc3)nn2)cc1 | > 1000 | 316 (≈ 984 µM) | > 1000 | > 1000 | Non-toxic | 169 (≈ 527 µM) | 324 (≈ 1010 µM) | –
